Shown is part of a subset that was picked to be rich in hits.
HUVEC inhibit: blocks proliferation of human endothelial cells; HUVEC proliferation, CellTiter-Glo luminescence, 72 h; stronger effect = lower value; viability, % at 10 µM (by protocol); actives 1.1% (n = 86,000);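 active = viability at or below 30%; inactive = viability above 30%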;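 also: 100% = median luminescence of DMSO-only cell control wells on each plate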
HCT116 bCat-KO: beta-catenin-lacking colon tumor cell growth suppression | HCT116 beta-catenin knockout viability, CellTiter-Glo, 60 h; stronger effect = lower value | viability, % at 10 µM | actives 1.5% (n = 140,000);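 active = viability at or under a set limit, the compound median less 4 SD, cut at about 6% in these data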;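 also: 0% = Hyamine 1622 control at 20 µM and 100% = untreated cell control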
HCT116 PTEN-null: suppresses growth of cells with PTEN deletion | HCT116 PTEN-null viability, CellTiter-Glo, 60 h; stronger effect = lower value | viability, % at 10 µM | actives 1.2% (n = 140,000) | AID 827;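 active = viability at or below a set limit, 4 SD under the median of all tested compounds, cut at about 3.7% in these data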;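 also: PTEN knockout HCT116 line with beta catenin targeted HCT116 as companion control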
H69AR inhibit: blocks growth of human H69AR lung tumor cells. H69AR lung tumor viability, ATP luminescence, 72 h; stronger effect = lower value. viability, % at 10 µM. actives 6% (n = 85,000). AID 598;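 active = viability at or below 40%; inactive = viability above 40%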;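 also: multidrug resistant small cell line overexpressing MRP-1 efflux transporter; 100% = mean luminescence of untreated control wells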
Fibroblast inh: blocks proliferation of human lung fibroblasts | LL 47 human lung fibroblast viability, ATP luminescence; stronger effect = lower value | viability, % at 10 µM | actives 1.1% (n = 85,000) | AID 719;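 active = viability at or below 50% in the single dose screen; inactive = viability above 50%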;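 also: compound exposure lasted 72 h before the ATP readout; 100% = median luminescence of untreated cell-only wells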
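Test system: LL 47 human lung fibroblasts; Quantity: 1,150 cells/well; Buffer or medium: IMEM plus 15% FBS; Dosing: tenfold compound dosing solution, DMSO at 0.1%; Timing: overnight cell rest, 72 h compound treatment at 37 °C; Detection: ATP-based CellTiter-Glo luminescent readout; Read-out basis: viability percentage against median untreated-cell control; Controls: cell-only wells, no compound.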
* hit, by the source's call; . = no result shown.

SMILES	HUVEC inhibit	HCT116 bCat-KO	HCT116 PTEN-null	H69AR inhibit	Fibroblast inh
O=C(NCc1cccnc1)/C(=C\c1ccc(-c2cccc(Cl)c2)o1)S(=O)(=O)c1ccccc1	.	1.7*	1.7*	.	.
COc1ccc(-c2noc(CSc3nnc(Cc4ccccc4)n3-c3ccc(Cl)cc3)n2)cc1	73.5	76.4	68.6	12.8*	103.2
CCCCNC(=O)N(O)C1N(CCCC)C(=O)N(CC(=O)OC)C1(C)C (stereo unspecified)	95.8	86.8	99.3	95.6	100.8
COc1cccc(/C=N/NC(=O)c2ccc([N+](=O)[O-])cc2Cl)c1O	.	5.6*	5.5	.	.
COc1cccc(C(=O)Nc2nc3ccccc3[nH]2)c1	68.2	75.3	80.9	31.6*	60.5
COC(=O)c1ccccc1NC(=O)C1CC(=O)N(c2ccc(F)cc2)C1 (stereo unspecified)	.	94.2	87.0	.	.
CCCNC(=S)N1CCC(c2nc3cc(C)c(C)cc3[nH]2)CC1	.	89.0	89.0	.	.
COC(=O)c1cn(CC(=O)N2CCCCCC2)c2ccccc12	87.6	90.5	82.0	68.6	96.6
COc1cc(C(=O)N2CCN(c3cc(Cl)ccc3Cl)CC2)cc(OC)c1OC	42.6	10.6	13.1	33.2*	53.2
c1ccc(-c2nc3nonc3nc2-c2ccccc2)cc1	52.4	2.3*	2.4*	1.9*	16.8*
CC[n+]1c(/C=C(\C)Nc2ccccc2)sc2ccccc21	.	38.0	34.5	.	.
Cc1cccc(C)c1NCc1nnc(SCC(=O)Nc2nc(-c3ccccc3)cs2)n1-c1ccccc1	.	54.4	57.0	.	.
Cc1cc(C)c2c(N)c3ccccc3nc2n1	.	2.9*	3.2*	.	.
Clc1cnc(N/N=C/c2cccs2)c(Cl)c1	68.7	85.6	82.7	82.7	48.5*
N=C1C(c2nc3ccccc3[nH]2)=C(O)CN1c1ccc(CC(=O)O)cc1	88.7	92.7	99.3	79.0	103.4
NC1=NC2CS(=O)(=O)CC2S1 (stereo unspecified)	.	89.2	92.3	.	.
Clc1ccccc1-c1nc2nc3ccccc3nc2n1-c1ccc2c(c1)OCO2	.	73.8	77.6	.	.
O=C(Nc1ccccc1Cl)NC1(C(=O)N2CCCC2)CCCCC1	94.3	0.7*	0.8*	80.9	106.8
Cc1nc(C)c2c(=O)cc(-c3ccccc3)[nH]c2n1	56.6	26.7	30.0	30.7*	60.8
O=C(C1CCCCC1)N1CCC(c2nc3c(nnn3Cc3ccccc3Cl)c(=O)[nH]2)CC1	64.3	.	.	38.9*	89.3
Cc1cccc2[nH]c(-c3ccc(NC(=O)c4ccco4)cc3)nc12	93.9	88.5	91.8	34.6*	109.2
Cc1c(C#N)c2ccccc2n1CC(=O)NCCc1c[nH]c2ccccc12	74.5	72.6	69.9	36.6*	76.8
CCCSc1nsc(NC(=O)C(c2ccccc2)c2ccccc2)n1	67.5	13.6	7.8	17.8*	87.2
Oc1ccc(O)c(-c2cnns2)c1	.	27.1	9.5	.	.
O=C(Oc1c(Cl)cc(Cl)c2cccnc12)c1ccco1	30.5	3.5*	12.6	1.8*	43.1*
SMILES	HUVEC inhibit	HCT116 bCat-KO	HCT116 PTEN-null	H69AR inhibit	Fibroblast inh
O=C1O/C(=C\c2ccccc2)c2ccccc21	.	94.6	97.2	.	.
CCOC(=O)c1ccc(NC(=O)C2CCN(S(=O)(=O)CC)CC2)cc1	87.5	108.2	105.0	70.1	96.5
C=CCn1c(=O)c2c3c(sc2n2c(Nc4ccc(C(=O)OCC)cc4)nnc12)CCCC3	86.1	84.5	78.1	38.7*	103.7
COc1ccc2c(c1)O[C@@H](c1cccc(C(F)(F)F)c1)[C@H](OC(=O)NCCc1ccc(OC)c(OC)c1)C2=O	.	77.3	83.7	.	.
CCc1ccc(NC(=O)c2cccnc2)cc1	98.3	90.6	100.5	80.6	94.0
CC(C)(C)OC(=O)N1CCC(c2cc(=O)n3[nH]c(-c4ccc(Cl)cc4)cc3n2)CC1	73.0	24.8	21.9	10.9*	75.8
CC(C)[C@@H]1NC(=O)c2cc([N+](=O)[O-])cc(F)c2NCCC[C@@H](C(N)=O)NC(=O)[C@H](CO)NC1=O	.	99.6	94.1	.	.
C=CCNCCOc1ccc(C(C)(C)c2ccccc2)cc1	.	74.3	77.0	.	.
O=C1CN(C(=O)c2ccccn2)c2ccccc2N1	102.6	102.3	99.0	91.7	92.1
Cc1ccc(O)c(C(=O)CC(=O)c2cccc(F)c2)c1	14.7*	38.2	39.7	13.1*	69.8
